# According to ChEMBL document CHEMBL5715950, “Characterization of molecular and cellular functions of the cyclin-dependent kinase CDK9 using a novel specific inhibitor” (Br J Pharmacol, 2014):
# pIC50: −log10 of the molar value. Active and inactive are the calls of the source. The rule behind the calls is not given here.
# How the values were obtained:
# HeLa [1] = experiment: Induction of apoptosis in human HeLa cells at > 2 uM incubated for 24 hrs by Annexin V-FITC/PI staining based flow cytometric analysis; format: functional, cell-based
# Procedure, shortened: (§1)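 Cells grown at 37°C, 5% CO2 (A549, HeLa, MCF7 in DMEM high glucose; HCT116 in McCoy's 5A; THP1 and primary AML M4 apheresis blasts in RPMI1640), exposed to inhibitor or DMSO for 24 h. Apoptotic fraction by flow cytometry after annexin V-fluorescein/propidium iodide double staining. Means ± SD of three biological replicates; AML blasts from one patient, three technical replicates. Student's t-test versus DMSO/untreated.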
# [2] = target: Cyclin-dependent kinase 9 (Homo sapiens) (UniProt P50750); experiment: Inhibition of CDK9 in human A549 cells assessed as downregulation of RPL3 mRNA expression at 2 to 6 uM incubated for 90 mins by RT-qPCR analysis relative to control; format: cell-based; conditions: dose 2-6 µM
# [3] = target: Cyclin-dependent kinase 1/cyclin B1 (Homo sapiens, UniProt P06493); experiment: Inhibition of CDK1/Cyclin B1 (unknown origin) using ULight MBP peptide as substrate in presence of ATP incubated for 1 hr by FRET based LANCE Ultra KinaSelect screen assay; format: protein-complex assay
# Procedure, shortened: (§2)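 Time-resolved FRET kinase assay with purified CDK-cyclin pairs. ULight MBP peptide substrate was 50 nM final. Buffer was 50 mM HEPES-KOH pH 7.5, 10 mM MgCl2, 1 mM EGTA and 2 mM DTT, with ATP at each kinase's KM (CDK2-cyclin A 3 μM). Reactions ran 1 h at room temperature, then 2 nM Eu-labelled anti-phospho antibody was added for detection. IC50 given as mean ± SD.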
# HeLa [4] = experiment: Inhibition of RNA synthesis in human HeLa cells stably transfected with luciferase reporter gene at 2 uM incubated for 30 mins followed by doxycycline addition and measured after 60 mins by RT-qPCR analysis relative to control; format: functional; conditions: 1.5 h, time 90 min
# Procedure, shortened: (§3)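 Stably transfected HeLa cells carrying a tetracycline-inducible luciferase reporter: inhibitor or DMSO for 30 min, then 1 μg/mL doxycycline for 60 min. De novo reporter transcripts measured by RT-qPCR.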
# [5] = target: Cyclin-dependent kinase 9 (Homo sapiens) (UniProt P50750); experiment: Inhibition of CDK9 in human THP-1 cells assessed as downregulation of MED1 mRNA expression by RT-qPCR analysis; format: cell-based
# [6] = Inhibition of transcription in human HEK293T cells nuclear extract fused with Gal4-VP16 at 4 uM in presence of ATP by phosphorimaging analysis; format: functional; conditions: HEK-293T
# Procedure, shortened: (§4)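 In vitro transcription from the adenovirus core promoter (Gal-ML, 380 bp G-free cassette), soluble or bead-immobilised template, using HEK293T nuclear extract supplemented with recombinant Gal4-VP16. ATP 60 μM (low), 100 μM, or 500 μM (high); magnesium varied in one series. Transcripts quantified by phosphorimaging.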
# [7] = target: Cyclin-dependent kinase 9 (Homo sapiens) (UniProt P50750); experiment: Inhibition of CDK9 in human THP-1 cells assessed as downregulation of RPL31 mRNA expression by RT-qPCR analysis; format: cell-based
# [8] = target: Cyclin-dependent kinase 9 (Homo sapiens) (UniProt P50750); experiment: Inhibition of CDK9 in human A549 cells assessed as downregulation of CCND1 mRNA expression at 1 to 10 uM incubated for 90 mins by RT-qPCR analysis relative to control; format: cell-based; conditions: dose 1-10 µM
# HEK-293T = experiment: Inhibition of transcription in human HEK293T cells nuclear extract fused with Gal4-VP16 at 10 uM in presence of ATP and KCL by phosphorimaging analysis; format: functional, subcellular; conditions: Nucleus; procedure, shortened: as §4
# HeLa [9] = experiment: Inhibition of RNA synthesis in human HeLa cells stably transfected with luciferase reporter gene at 10 uM incubated for 30 mins followed by doxycycline addition and measured after 60 mins by RT-qPCR analysis relative to control; format: functional; conditions: 1.5 h, time 90 min; procedure, shortened: as §3
# A549 [10] = experiment: Induction of apoptosis in human A549 cells at 15 uM incubated for 24 hrs by Annexin V-FITC/PI staining based flow cytometric analysis; format: functional, cell-based; procedure, shortened: as §1
# A549 [11] = experiment: Transcription level in human A549 cells nuclear extract fused with Gal4-VP16 at 10 uM in presence of ATP by phosphorimaging analysis relative to control
# [12] = Induction of apoptosis in human Acute myeloid leukemic cell at 10 uM incubated for 24 hrs by Annexin V-FITC/PI staining based flow cytometric analysis relative to control; format: functional, Leukemia cell; procedure, shortened: as §1
# MCF7 = experiment: Induction of apoptosis in human MCF7 cells at 10 uM incubated for 24 hrs by Annexin V-FITC/PI staining based flow cytometric analysis; format: functional, cell-based; procedure, shortened: as §1
# [13] = target: Cyclin-dependent kinase 9 (Homo sapiens) (UniProt P50750); experiment: Inhibition of CDK9 in human HeLa cells assessed as upregulation of RNAPII expression at 10 uM incubated for 1 hr by chromatin immunoprecipitation assay; format: cell-based
# [14] = target: Cyclin-dependent kinase 9 (Homo sapiens) (UniProt P50750); experiment: Inhibition of CDK9 in human A549 cells assessed as downregulation of PLK2 mRNA expression at 1 to 10 uM incubated for 90 mins by RT-qPCR analysis relative to control; format: cell-based; conditions: dose 1-10 µM
# [15] = Transcription level in human HEK293T cells nuclear extract fused with Gal4-VP16 at 10 uM in presence of ATP by phosphorimaging analysis relative to control; conditions: HEK-293T
# [16] = Selectivity ratio of IC50 for inhibition of CDK9/Cyclin T1 (unknown origin) to IC50 for inhibition of CDK7/Cyclin H/MAT1 (unknown origin)
# [17] = target: Cyclin-dependent kinase 9 (Homo sapiens) (UniProt P50750); experiment: Inhibition of CDK9 in human HeLa cells assessed as downregulation of Serine 2 phosphorylation by measuring fold decrease at 10 uM incubated for 60 mins by Western blotting analysis; format: cell-based
# [18] = Inhibition of CDK2/Cyclin A (unknown origin) using ULight MBP peptide as substrate in presence of ATP incubated for 1 hr by FRET based LANCE Ultra KinaSelect screen assay; parameters: species or system Homo sapiens; procedure, shortened: as §2
# [19] = target: CDK9/cyclin T1 (Homo sapiens) (UniProt O60563+P50750); experiment: Inhibition of CDK9/Cyclin T1 (unknown origin) assessed as residual activity at 10 uM incubated for 120 mins in presence of 33P-ATP by radiometric kinase assay relative to control; format: protein-complex assay
# HeLa [20] = experiment: Inhibition of RNA synthesis in human HeLa cells stably transfected with luciferase reporter gene at 0.04 to 2 uM incubated for 30 mins followed by doxycycline addition and measured after 60 mins by RT-qPCR analysis; format: functional, cell-based; conditions: dose 0.04-2 µM, time 90.0 min; procedure, shortened: as §3
# [21] = target: Cyclin-dependent kinase 9 (Homo sapiens) (UniProt P50750); experiment: Inhibition of CDK9 in human HeLa cells assessed as upregulation of serine 2 phosphorylation at 10 uM incubated for 1 hr by chromatin immunoprecipitation assay; format: cell-based
# [22] = target: Cyclin-dependent kinase 9 (Homo sapiens) (UniProt P50750); experiment: Inhibition of CDK9 in human HeLa cells assessed as upregulation of serine 7 phosphorylation at 10 uM incubated for 1 hr by chromatin immunoprecipitation assay; format: cell-based
# [23] = Selectivity ratio of IC50 for inhibition of CDK9/Cyclin T1 (unknown origin) to IC50 for inhibition of CDK4/Cyclin D1 (unknown origin)
# [24] = target: Cyclin-dependent kinase 9 (Homo sapiens) (UniProt P50750); experiment: Inhibition of CDK9 in human A549 cells assessed as downregulation of p21 mRNA expression at 2 to 6 uM incubated for 90 mins by RT-qPCR analysis relative to control; format: cell-based; conditions: dose 2-6 µM
# Cyclin-dependent kinase 9 (Homo sapiens), sequence (P50750 whole entry, the tested form may be a part): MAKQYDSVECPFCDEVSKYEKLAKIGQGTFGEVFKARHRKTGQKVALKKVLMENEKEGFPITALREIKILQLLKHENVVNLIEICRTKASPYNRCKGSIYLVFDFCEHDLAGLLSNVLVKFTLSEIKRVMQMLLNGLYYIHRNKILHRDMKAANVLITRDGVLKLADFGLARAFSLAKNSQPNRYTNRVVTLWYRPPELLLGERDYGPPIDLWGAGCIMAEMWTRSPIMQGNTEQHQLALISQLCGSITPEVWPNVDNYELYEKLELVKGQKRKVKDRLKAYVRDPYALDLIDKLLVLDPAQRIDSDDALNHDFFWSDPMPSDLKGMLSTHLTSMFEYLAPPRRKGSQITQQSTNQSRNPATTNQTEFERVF
# Cyclin-dependent kinase 1/cyclin B1, sequence (P06493 whole entry): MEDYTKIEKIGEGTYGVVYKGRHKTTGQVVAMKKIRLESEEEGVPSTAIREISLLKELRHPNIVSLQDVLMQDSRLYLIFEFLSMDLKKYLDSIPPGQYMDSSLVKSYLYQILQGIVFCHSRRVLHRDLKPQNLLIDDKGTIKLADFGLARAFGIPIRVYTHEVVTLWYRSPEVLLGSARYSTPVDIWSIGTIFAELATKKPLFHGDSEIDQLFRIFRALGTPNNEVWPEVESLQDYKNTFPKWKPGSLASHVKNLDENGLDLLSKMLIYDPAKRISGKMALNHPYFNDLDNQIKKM
# Cyclin-dependent kinase 1/cyclin B1, sequence (P14635 whole entry, further chain): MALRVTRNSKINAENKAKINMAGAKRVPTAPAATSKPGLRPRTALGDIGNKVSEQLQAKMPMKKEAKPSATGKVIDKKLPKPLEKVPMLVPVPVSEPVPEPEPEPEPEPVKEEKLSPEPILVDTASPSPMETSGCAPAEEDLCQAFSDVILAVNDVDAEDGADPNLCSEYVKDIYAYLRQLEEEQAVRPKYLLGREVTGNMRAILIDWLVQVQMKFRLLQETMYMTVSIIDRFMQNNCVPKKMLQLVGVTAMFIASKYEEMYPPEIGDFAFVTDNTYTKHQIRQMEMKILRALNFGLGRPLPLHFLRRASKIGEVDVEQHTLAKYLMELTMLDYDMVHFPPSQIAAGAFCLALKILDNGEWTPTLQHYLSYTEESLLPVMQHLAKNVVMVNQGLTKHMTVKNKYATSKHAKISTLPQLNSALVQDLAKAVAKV
smiles,measurement,setting,value
COc1ccccc1-c1cc(Nc2cccc(NS(C)(=O)=O)c2)ncn1,Activity,HeLa [1],Active
same,inhibition,[2],50%
same,pIC50,[3],5.26
same,inhibition at 2 µM,HeLa [4],50%
same,inhibition,[5],Active
same,inhibition at 4 µM,[6],50%
same,inhibition,[7],Active
same,inhibition,[8],50%
same,inhibition,HEK-293T,Active
same,inhibition at 10 µM,HeLa [9],80%
same,Activity,A549 [10],Active
same,"level, % of control at 10 µM",A549 [11],20%
same,Activity,[12],>60%
same,Activity,MCF7,Active
same,inhibition,[13],Active
same,inhibition,[14],50%
same,"level, % of control at 10 µM",[15],20%
same,Ratio IC50,[16],> 227
same,fold change (FC),[17],1.6
same,pIC50,[18],5.61
same,Activity,[19],6%
same,inhibition,HeLa [20],Active
same,inhibition,[21],Active
same,inhibition,[22],Active
same,Ratio IC50,[23],210
same,inhibition,[24],50%
